Assay results collected from several papers.
Target: Glycogen synthase kinase-3 beta (GSK3B, Homo sapiens, UniProt P49841)

Compound	effect on	action	technique	tested at	measurement	value
COc1cc(Nc2cnc(C#N)c(O[C@H](C)CN(C)C)n2)ncc1-c1cnn(C)c1	enzyme activity	inhibitor	radiometric	10 µM	remaining activity	52%
CC(C)c1ccc(NC(=O)c2cccs2)c(-c2nc3ccccc3[nH]c2=O)c1	enzyme activity	inhibitor		1 µM	activity vs control	128%
FC(F)(F)Oc1cccc(-c2cnc3ccc(-c4ccncc4)nn23)c1	enzyme activity	inhibitor	radiometric	1 µM	activity vs control	88%
CN(C)c1ncnc(-c2ccc3nc(Nc4cc(CN5CCN(C(=O)CC(F)(F)F)CC5)ccn4)[nH]c3c2)c1Cl	cell-free assay		competition with immobilised ligand	1 µM	remaining binding	100%
COc1cc2c(cc1OC)-c1c(oc3c4c(ccc3c1=O)OC(C)(C)C=C4)CO2	enzyme activity	inhibitor	ADP detection	100 µM	inhibition	10.4%
CCN(CC)c1ccc(C2=NNC(=O)CC2C)cc1[N+](=O)[O-] (stereo not drawn)	enzyme activity	inhibitor		10 µM	remaining activity	93%
CCCOc1ccc(OC)c(F)c1C(=O)c1ccc(C(=O)N[C@@H]2CNC[C@H]2NC(=O)c2ccc3[nH]ncc3c2)cc1	enzyme activity	inhibitor		10 µM	remaining activity	67%
CS(=O)(=O)NCC[C@H](NC(=O)c1cncc2c1cnn2-c1ccc(F)cc1)c1ccnc(S(C)(=O)=O)c1	cell-free assay		competition with immobilised ligand	1 µM	remaining binding	100%
Cn1c(=O)n(-c2ccc(C(C)(C)C#N)cc2)c2c3cc(-c4cnc5ccccc5c4)ccc3ncc21	enzyme activity	inhibitor		10 µM	remaining activity	76%
Fc1ccc([C@@H]2CCNC[C@H]2COc2ccc3c(c2)OCO3)cc1	enzyme activity	inhibitor	ADP detection	100 µM	inhibition	0.9%
C[C@@H]1CN(c2cc(-c3n[nH]c4ccc(OC5(C)CC5)cc34)ncn2)C[C@H](C)O1	cell-free assay		competition with immobilised ligand	0.1 µM	remaining binding	90%
COc1ccc([C@H]2COc3c(ccc(O)c3OC)C2)c(OC)c1O	enzyme activity	inhibitor	ADP detection	100 µM	inhibition	15.7%
Nc1cccc(-c2cc3c(Oc4cccc(O)c4)ncnc3[nH]2)c1	cell-free assay			0.5 µM	remaining signal	48.1%
CCC(=O)N[C@@H]1CC[C@H](C(=O)N(C)c2ccc(-c3nc4ccccc4o3)cc2)C1	cell-free assay		competition with immobilised ligand	1 µM	remaining binding	96%
Nc1nc(Nc2ccc(S(N)(=O)=O)cc2)nn1C(=O)c1c(F)cccc1F	cell-free assay			0.5 µM	remaining signal	22%
O=C(O)c1cn(C2CC2)c2cc(N3CCNCC3)c(F)cc2c1=O	enzyme activity	inhibitor	ADP detection	100 µM	inhibition	18.7%
Cc1nc(C2CCN(C(=O)c3ccc(OC(F)(F)F)cc3N)CC2)c2ncc(N3CCN(C)CC3)cc2n1	cell-free assay		competition with immobilised ligand	1 µM	remaining binding	100%
Cn1sc(=O)n(Cc2ccccc2)c1=O	cell-free assay			0.5 µM	remaining signal	114%

Compound	effect on	action	technique	tested at	measurement	value
O=C(Nc1cnn(-c2csc(C(=O)NC3COC3)c2)c1)Nc1c(F)cccc1Cl	enzyme activity	inhibitor		5 µM	remaining activity	95.7%
COc1ccc(CNC(=O)Nc2ncc([N+](=O)[O-])s2)cc1	cell-free assay			0.5 µM	remaining signal	40.2%
C[C@H](c1ccc(F)cc1)N(Cc1cccc(C(=O)O)c1)C(=O)c1cnc2ccccc2c1	cell-free assay		competition with immobilised ligand	1 µM	remaining binding	100%
O=C(Nc1cnn(-c2csc(C(=O)NC3COC3)c2)c1)Nc1ccccc1Cl	enzyme activity	inhibitor		5 µM	remaining activity	95%
COc1cc(Cl)c(C(=O)N[C@@H](CN[C@H]2CC[C@@H](N)CC2)Cc2ccc(C#N)cc2)cc1-c1ccc(CN[C@H](C)c2ccc(C)cc2)o1	enzyme activity	inhibitor		1 µM	remaining activity	101%
Cc1ccc(NC(=O)c2ccc(C)c(C(F)(F)F)c2)cc1C#Cc1nn(C2CCC(O)CC2)c2ncnc(N)c12 (stereo not drawn)	cell-free assay			10 µM	remaining signal	26%
O=C1NC(=O)c2cc(Nc3ccc(F)cc3)c(Nc3ccc(F)cc3)cc21	cell-free assay			0.5 µM	remaining signal	89.2%
Cc1cc(NC(=O)c2cccc3cc(-c4cccc5[nH]nc(N)c45)ccc23)ccc1F	enzyme activity	inhibitor		0.1 µM	activity vs control	85%
O=C(O)c1cc(-c2ccc(F)cc2F)ccc1O	enzyme activity	inhibitor	ADP detection	100 µM	inhibition	38.6%
CNC(=O)c1cc(Oc2ccc(NC(=O)Nc3ccc(Cl)c(C(F)(F)F)c3)cc2)ccn1	cell-free assay			0.5 µM	remaining signal	101%
Cc1cnc(C(=O)NCCc2ccc(S(=O)(=O)NC(=O)NC3CCCCC3)cc2)cn1	enzyme activity	inhibitor	ADP detection	100 µM	inhibition	45.4%
Nc1ncnc2occ(-c3ccc(NC(=O)Nc4cc(C(F)(F)F)ccc4F)cc3)c12	enzyme activity	inhibitor		20 µM	remaining activity	57%
C[C@@H]1CN(c2cc(-c3nn(C)c4ccc(OC5(C)CC5)cc34)ncn2)C[C@H](C)O1	cell-free assay		competition with immobilised ligand	1 µM	remaining binding	91%
O=C1c2ccccc2-c2n[nH]c3cccc1c23	enzyme activity	inhibitor		0.5 µM	activity vs control	86.8%
Cc1ncc([N+](=O)[O-])n1CCO	enzyme activity	inhibitor	ADP detection	100 µM	inhibition	32.8%
O=c1cc(-c2cccc3c2Sc2ccccc2S3)oc(N2CCOCC2)c1	enzyme activity	inhibitor		0.5 µM	remaining activity	98.7%
CS(=O)(=O)c1cc(C2(NC(=O)c3cncc4c3cnn4-c3ccc(F)cc3)CC2)ccn1	cell-free assay		competition with immobilised ligand	1 µM	remaining binding	85%
Oc1cc2c(cc1O)C1c3ccc(O)c(O)c3OCC1(O)C2 (stereo not drawn)	enzyme activity	inhibitor	ADP detection	100 µM	inhibition	50.5%
